For orientation: Km means the substrate concentration at which the rate is half of its maximum. One may read the kcat/Km as the second-order rate constant that governs catalysis at low substrate concentration.

Assay [1] concerns Mycobacterium tuberculosis. In words: Activity at Mycobacterium tuberculosis beta lactamase BlaC expressed in Escherichia coli by spectrophotometric method. The essentials:
(§1)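 BlaC produced in E. coli, purified by Ni-NTA affinity and size-exclusion chromatography. Carbapenem hydrolysis followed spectrophotometrically in 100 mM MES buffer, pH 6.4, at 20 °C. Direct determination of kcat and Km for substrates with Km above 10 μM. For the other compounds, kcat and Km were obtained by competition against the reporter substrate nitrocefin.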

For assay [2], the system named is Mycobacterium tuberculosis. The assay is described as follows: Inhibition of Mycobacterium tuberculosis LdtMt1 expressed in Escherichia coli assessed as efficiency of acylation reaction by measuring ratio of K2 to Kapp by stopped-flow spectrofluorimetric method. The essentials: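 His-tagged LdtMt1 expressed in E. coli and purified by Ni2+-NTA affinity, then by size-exclusion chromatography in 100 mM sodium phosphate pH 6.4 with 300 mM NaCl. Inactivation kinetics measured by stopped-flow spectrofluorimetry in 100 mM sodium phosphate, pH 6.0, at 10 °C. k1, k2 and k2/Kapp were calculated from the fluorescence kinetics.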

Assay [3] has as its system Mycobacterium tuberculosis. The assay is described as follows: Activity at Mycobacterium tuberculosis beta lactamase BlaC expressed in Escherichia coli assessed as ratio of Kcat to Km by spectrophotometric method. A digest of the protocol:
as §1

Regarding `C[C@@H](O)[C@H]1C(=O)N2C(C(=O)O)=C(S[C@@H]3CN[C@H](CNS(N)(=O)=O)C3)[C@H](C)[C@H]12`, the Km in assay [1] came to 0.46 µM. The Ratio in assay [2] amounted to 1500 M⁻¹ s⁻¹. For the same compound, the kcat/Km in assay [3] was 1500 M⁻¹ s⁻¹.

Turning to `C[C@@H](O)[C@H]1C(=O)N2C(C(=O)O)=C(S[C@@H]3CN[C@H](C(=O)Nc4cccc(C(=O)O)c4)C3)[C@H](C)[C@H]12`, the Km in assay [1] was found to be 4.8 µM. For the same compound, the Ratio in assay [2] stood at 23000 M⁻¹ s⁻¹. For the same compound, in assay [3], the specificity constant (kcat/Km) stood at 330 M⁻¹ s⁻¹.

On to `C[C@@H](O)[C@H]1C(=O)N2C(C(=O)O)=C(SCCc3cn(CCCCC(=O)O)nn3)[C@H](C)[C@H]12`, for which the Km in assay [1] came out at 56 µM. Besides, in assay [2], the Ratio was determined as 9600 M⁻¹ s⁻¹. The specificity constant (kcat/Km) in assay [3] was 5700 M⁻¹ s⁻¹.

As for `C[C@@H](O)[C@H]1C(=O)N2C(C(=O)O)=C(SCCc3cn(-c4ccccc4)nn3)[C@H](C)[C@H]12`, the Km in assay [1] came to 0.31 µM. In assay [2], the Ratio turned out to be 26000 M⁻¹ s⁻¹. In assay [3], the kcat/Km was found to be 2100 M⁻¹ s⁻¹.

Take `C[C@@H](O)[C@H]1C(=O)N2C(C(=O)O)=C(SCCc3cn(CCc4c[nH]c5ccccc45)nn3)[C@H](C)[C@H]12`: the Km in assay [1] worked out at 0.17 µM. For the same compound, the Ratio in assay [2] was determined as 28000 M⁻¹ s⁻¹. In assay [3], the kcat/Km worked out at 2000 M⁻¹ s⁻¹.

`C[C@@H](O)[C@H]1C(=O)N2C(C(=O)O)=C(SCCc3ccccc3)[C@H](C)[C@H]12`: the Michaelis-Menten constant (Km) in assay [1] amounted to 1.5 µM. Besides, the Ratio in assay [2] is 39000 M⁻¹ s⁻¹. Moreover, the catalytic efficiency (kcat/Km) in assay [3] was found to be 360 M⁻¹ s⁻¹.

Consider `C[C@@H](O)[C@H]1C(=O)N2C(C(=O)O)=C(SCCc3cn(-c4ccccc4C(=O)O)nn3)[C@H](C)[C@H]12`, for which, in assay [1], the Km is 3.3 µM. The Ratio in assay [2] turned out to be 26000 M⁻¹ s⁻¹. In assay [3], the kcat/Km worked out at 300 M⁻¹ s⁻¹.

Regarding `CCSC1=C(C(=O)O)N2C(=O)[C@H]([C@@H](C)O)[C@H]2[C@H]1C`, in assay [1], the Michaelis-Menten constant (Km) is 11 µM. The Ratio in assay [2] was 10800 M⁻¹ s⁻¹. In assay [3], the kcat/Km came out at 3700 M⁻¹ s⁻¹.

With `C[C@@H](O)[C@H]1C(=O)N2C(C(=O)O)=C(SCCN)[C@H](C)[C@H]12`, the Km in assay [1] stood at 3.5 µM. For the same compound, in assay [2], the Ratio is 3600 M⁻¹ s⁻¹. Further, the kcat/Km in assay [3] worked out at 320 M⁻¹ s⁻¹.

Consider `C[C@@H](O)[C@H]1C(=O)N2C(C(=O)O)=C(S[C@@H]3CN[C@H](C(=O)N(C)C)C3)[C@H](C)[C@H]12`, for which, in assay [1], the Km is 0.92 µM. The Ratio in assay [2] is 1300 M⁻¹ s⁻¹. In addition, the kcat/Km in assay [3] was 1000 M⁻¹ s⁻¹.

Consider `C[C@@H](O)[C@H]1C(=O)N2C(C(=O)O)=C(SCCc3cn(-c4cccc(C(=O)O)c4)nn3)[C@H](C)[C@H]12`, for which the Km in assay [1] was 19 µM. The Ratio in assay [2] stood at 36000 M⁻¹ s⁻¹. In assay [3], the kcat/Km came to 13000 M⁻¹ s⁻¹.

Consider `CCSC1=C(C(=O)O)N2C(=O)[C@H]([C@@H](C)OC(=O)c3ccccc3)[C@H]2[C@H]1C`, for which the Km in assay [1] was 1.2 µM. For the same compound, in assay [2], the Ratio is 3800 M⁻¹ s⁻¹. Moreover, the kcat/Km in assay [3] is 1500 M⁻¹ s⁻¹.

Regarding `CC(c1ccc(C(=O)O)cc1)n1cc(CCSC2=C(C(=O)O)N3C(=O)[C@H]([C@@H](C)O)[C@H]3[C@H]2C)nn1` (some centres not stated), in assay [1], the Km is 47 µM. For the same compound, in assay [2], the Ratio came out at 29000 M⁻¹ s⁻¹. Also, the catalytic efficiency (kcat/Km) in assay [3] came to 3200 M⁻¹ s⁻¹.

As to `CCSC1=C(C(=O)O)N2C(=O)[C@H]([C@@H](C)OC(=O)c3c(F)c(F)c(F)c(F)c3F)[C@H]2[C@H]1C`, the Km in assay [1] was 1.4 µM. Besides, the Ratio in assay [2] was 25000 M⁻¹ s⁻¹. The kcat/Km in assay [3] came to 840 M⁻¹ s⁻¹.

The values above are taken from ChEMBL document CHEMBL3797045, “Routes of Synthesis of Carbapenems for Optimizing Both the Inactivation of L,D-Transpeptidase LdtMt1 of Mycobacterium tuberculosis and the Stability toward Hydrolysis by β-Lactamase BlaC” (J Med Chem, 2016).
